Hits are enriched below; roughly 1.1% of the tested compounds scored in any of these assays.
CaV13 FRET inh: Primary screen for inhibitors of IQ motif and Ca2+-dependent inactivation inhibitor domain binding in CACNA1D, Förster resonance energy transfer in living cells, …. actives 0.098% (n = 340,000). HEK cells, CFP/YFP FRET ICDI-IQ, plate reader, 10 min; percent FRET-ratio fall versus neutral wells. AID 743397. inhibition, % at 12.3 µM;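 active means mean replicate inhibition of at least 30% and at least 1% of replicates passing that level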;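 further: 0% = median of the neutral control wells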
T cell HTS: modulators of CD8 T cell-vesicle binding, primary screen, mouse 2C CD8+ T cells, flow cytometry; 2C CD8+ T cell-vesicle binding; stronger effect = lower value; response (vesicle binding), % at 7 µM; actives 0.068% (n = 330,000);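 active means response, share of CD8 T cells binding vesicles, and their 90th percentile fluorescence all below set limits, cut at about 80% in these data, passing the limit was not always enough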;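 further: values below 100% mean blocked vesicle binding to the CD8+ T cells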
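Test system: purified 2C TCR transgenic mouse naive CD8+ T cells. Probe or stimulus: QL9-peptide-loaded Drosophila micro-vesicles bearing Ld, ICAM-1 and B7-1. Incubation: binding step 1.5 h, 37 °C, antibody labelling 20 min, ice. Measured by: flow cytometry of vesicle-bound cells.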
proCasp3 act: activators of human procaspase-3 D3A mutant, primary screen, biochemical, absorbance, PC-3 D3A mutant, single concentration | activation, % at 8.5 µM | recombinant procaspase-3 D3A, Ac-DEVD-pNA absorbance 405 nm | actives 0.11% (n = 330,000);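 active means activation above the mean of all tested compounds plus 3 SD, cut at about 21% in these data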;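 further: 0% = DMSO alone and 100% = DMSO wells spiked with extra 5 µM PC-3 D3A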
Target sequence (P42574 whole entry D9A/D28A/D175A): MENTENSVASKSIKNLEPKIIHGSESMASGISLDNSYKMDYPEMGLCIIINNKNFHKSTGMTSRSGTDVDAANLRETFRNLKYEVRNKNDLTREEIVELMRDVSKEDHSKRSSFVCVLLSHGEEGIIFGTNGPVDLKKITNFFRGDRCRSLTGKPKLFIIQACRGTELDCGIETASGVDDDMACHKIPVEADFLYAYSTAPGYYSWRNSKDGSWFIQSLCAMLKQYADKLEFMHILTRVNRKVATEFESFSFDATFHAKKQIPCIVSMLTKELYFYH
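Assay system – Procaspase-3 D3A mutant · Benchmarks – DMSO low control, extra-enzyme high control · Technique – 405 nm absorbance of p-nitroaniline, reads at 0 and 120 min · Doses – 8.5 µM nominal · Measure – % activation between DMSO and enzyme-spiked controls · Also added – Ac-DEVD-pNA chromogenic peptide substrate · Schedule – 1 h compound preincubation, 2 h substrate hydrolysis at 25 °C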
GRK2 inh: compounds blocking aptamer binding on GRK2 – biochemical, human GRK2, bead flow cytometry, HTS, primary screen | Beta-adrenergic receptor kinase 1 (Homo sapiens), P25098 | inhibition of aptamer binding, % at 10 µM | FAM-aptamer displacement from GRK2 | actives 0.59% (n = 330,000);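 active means inhibition of aptamer binding above 40%, roughly 3 SD of noise, on plates passing a quality check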;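 further: median bead fluorescence of bound FAM aptamer so fluorescent compounds give negative values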
aDG glyco act: activators of alpha-DG glycosylation, primary screen, uHTS, Pro5-aDG cells, AlphaScreen | activation, % at 10 µM | alpha-DG glycosylation AlphaScreen (IIH6); 0% Pro5, 100% B10-LARGE cell signal | actives 0.22% (n = 360,000);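 active means activation of at least 8% versus controls, or a plate z-score of at least 8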;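 further: Pro5 are CHO cells carrying HIG-tagged alpha-DG that lacks glycosylation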
procasp7 counter: procaspase-7 activators, primary screen, counter-screen for procaspase-3 activator project, biochemical, absorbance, HTS, human; Caspase-7 (Homo sapiens), P55210; recombinant procaspase-7, Ac-DEVD-pNA absorbance 405 nm; D23A/D198A/D206A triple mutant, cannot self-cleave; scale: DMSO 0, 5 µM enzyme 100; activation, % at 8.5 µM; actives 0.093% (n = 330,000); AID 463210, 2010;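 active means percent activation above the screen-wide mean plus 3 SD, cut at about 25% in these data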
Target sequence (P55210 whole entry D23A/D198A/D206A): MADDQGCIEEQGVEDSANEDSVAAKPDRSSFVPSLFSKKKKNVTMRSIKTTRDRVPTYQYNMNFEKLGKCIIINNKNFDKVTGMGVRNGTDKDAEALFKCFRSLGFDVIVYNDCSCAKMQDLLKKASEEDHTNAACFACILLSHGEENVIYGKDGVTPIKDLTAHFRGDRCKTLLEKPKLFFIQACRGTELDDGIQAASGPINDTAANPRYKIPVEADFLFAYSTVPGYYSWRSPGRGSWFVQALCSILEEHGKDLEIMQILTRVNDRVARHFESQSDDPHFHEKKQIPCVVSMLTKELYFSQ
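Assay system: Uncleavable procaspase-7 mutant enzyme; Input: 2 µM procaspase-7 mutant as dispensed; Also added: DEVD-pNA substrate; Medium: Zinc-free HEPES pH 7.4 with 300 mM NaCl, 0.01% Triton X-100; Timing: 1 h compound preincubation, 2 h substrate cleavage, 25 °C; Measured by: Epi-absorbance of released pNA at 405 nm, two timepoints.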
* = called active by the depositor; i = inactive; / = no result shown; + = active, no number.

SMILES	CaV13 FRET inh	T cell HTS	proCasp3 act	GRK2 inh	aDG glyco act	procasp7 counter
O=C(O)CN1C(=O)CSc2ccccc21	-4.3	153.5	-1.0	1.0	-0.2	5.2
COc1ccc(C(=O)Nc2ccc3c(c2)C(=O)c2ccccc2C3=O)cc1OC	-6.0	299.3	-0.2	0.0	1.2	-2.5
CCNc1nc(SCC(=O)OC)nc(N2CCOCC2)n1	/	179.0	-2.6	4.0	0.0	6.2
CCc1cc2c(=O)n(Cc3ccccc3)c(SC3CCOC3=O)nc2s1 (stereo not drawn)	1.6	262.6	-6.9	2.0	0.0	6.8
CC1=CC(=O)c2c(O)ccc(O)c2C1=O	/	195.2	-10.9	46.0*	/	-11.9
COC(=O)C1=C(C)N(C)C(=NCc2ccc(OC)cc2)NC1c1ccc(Cl)cc1 (stereo not drawn)	-7.6	/	/	/	/	/
C=CCC[C@H](Cc1ccc(F)cc1)C(=O)OC[C@@H](NC(=O)[C@@H](CC=C)CC(=O)N[C@@H](CO)Cc1ccccc1)C(C)(C)C	-4.2	i	-0.8	49.0*	0.4	-14.1
CCCN(C(=O)c1cn(CCC)c2ccccc12)c1ccc(Oc2cccnc2)cc1	-10.4	/	/	/	/	/
O=C(O)CCn1cc(C(=O)O)c(-c2ccccc2)n1	-11.6	159.1	11.1	0.0	-0.1	-8.6
CC(C)c1ccc(/C=C2\Oc3c(ccc(O)c3CN3CCN(C)CC3)C2=O)cc1	+	375.3	-14.9	0.0	-0.6	-3.6
OC1(c2cccc(C(F)(F)F)c2)CCN(c2ncnc3c2[nH]c2ccc(F)cc23)CC1	/	/	/	/	3.7*	/
COc1cc(C(=O)NN=C2c3ccccc3-c3ccccc32)cc(OC)c1OC	-11.9	/	/	/	/	/
COc1ccccc1C(=O)c1cc2ccc(O)cc2oc1=O	144.4*	214.4	-9.8	2.0	-0.5	-8.6
CCN(CC)c1ccc(/C=N/NC(=S)NCc2ccccc2)c(O)c1	-0.1	428.9	7.0	42.0*	0.5	-17.0
C[C@@H]1CN([C@H](C)CO)C(=O)c2cc(Br)cnc2O[C@H]1CN(C)C(=O)c1ccc(F)cc1	-3.6	/	/	/	/	/
Cc1ccc2[nH]c3c(=O)n(CC(=O)NCCCN(C)Cc4ccccc4)ncc3c2c1	-6.8	819.3	4.0	0.0	0.6	13.0
CC(=O)Nc1ccc2nc(NC(=O)c3ccc([N+](=O)[O-])s3)sc2c1	/	449.6	6.2	87.0*	/	-3.6
Cn1c(CCNC(=O)c2ccco2)nc2cc(NC(=O)c3ccccc3Cl)ccc21	-2.6	270.3	5.0	0.0	0.1	-1.0
Cc1cc(C)nc(NN2C(=O)/C(=C/c3ccc(O)cc3)SC2=S)n1	-9.5	336.6	3.8	84.0*	-0.2	-18.2
CC(C)CCNC1=CC(=O)CC(c2ccccc2)C1 (stereo not drawn)	-5.9	318.1	1.8	1.0	-0.2	-0.3
O=C(O)C1Nc2c(Cl)cc(Cl)cc2C2C=CCC12 (stereo not drawn)	/	595.3	1.4	72.0*	0.1	-5.0
CCn1c(SCC(=O)O)nc2sc3c(c2c1=O)CCC3	-5.2	254.4	6.1	35.0	-0.1	-1.9
O=C(CSc1cn[nH]n1)Nc1ccccc1F	-1.4	121.4	-10.7	2.0	0.0	4.9
CC(=O)Nc1ccc(S(=O)(=O)Nc2cccc(-c3csc(C)n3)c2)cc1	-3.9	i	4.7	7.0	0.2	7.0
COc1ccccc1NS(=O)(=O)c1cc(NC(=O)CCNC(C)=O)ccc1C	151.3*	250.6	3.5	0.0	0.5	8.8
SMILES	CaV13 FRET inh	T cell HTS	proCasp3 act	GRK2 inh	aDG glyco act	procasp7 counter
Cc1onc(-c2ccccc2)c1C(=O)NC(=S)NNC(=O)c1ccncc1	-4.7	304.4	-7.4	74.0*	-0.3	-11.1
Oc1ccc(C[C@H]2CNC(=S)N2C[C@H]2CCCN2C[C@H](Cc2ccccc2)N2C[C@H](Cc3ccccc3)N(CC3CCCCC3)C2=S)cc1	-7.0	/	/	/	0.6	/
Cc1cc(C)cc(OCC(=O)N/N=C/c2ccncc2)c1	-3.5	911.2	-2.6	55.0*	-0.2	2.3
CCCCNC(=O)c1cnc2n(c1=O)CCS2	-4.9	25.8*	-9.8	1.0	0.2	7.5
CN1C(=O)[C@@]2(O[C@H]3C=CC=CN3C3=C2C(=O)CCC3)c2cccc(Br)c21	-8.3	/	/	/	/	/
CC(=O)Nc1cc2c(ccc3ccccc32)oc1=O	-3.6	182.6	-2.6	1.0	-0.6	11.9
CC1(C)Cc2ccccc2C2=NNC(=O)C2=N1	-4.1	268.3	4.3	2.0	9.0*	8.0
Cc1ccc(C(=O)N/N=C/c2ccc([N+](=O)[O-])s2)cc1	-7.8	187.2	-7.7	0.0	12.7*	8.9
CC(=O)c1ccc(NC(=O)c2ccc(NC(=O)c3ccco3)cc2)cc1	/	179.0	-9.7	77.0*	0.1	0.6
C/C(=N\NC(=O)CC#N)c1cc2ccc(O)cc2oc1=O	+	383.5	-11.5	6.0	-0.5	-9.1
CC(C)CNc1cccc2c1S(=O)(=O)N[C@@H](CC(C)C)CO2	-3.1	/	/	/	/	/
O=C(O)c1cccc(Cn2cc(Br)cn2)c1	/	228.5	8.3	0.0	-0.3	0.6
CCOC(=O)c1cc(C(=O)OCC)c(=O)[nH]c1C	-4.5	181.4	8.6	2.0	0.0	1.9
Cc1ccc(S(=O)(=O)NCc2ccncc2)c(C)c1C	-3.0	298.5	0.9	1.0	7.2*	-6.5
CCOC(=O)C1=NN(C(C)=O)C2(CC(=O)N(c3cc(C)cc(C)c3)C2=O)C1 (stereo not drawn)	-5.8	194.3	5.5	100.0*	-0.2	-3.3
CC(=O)N1CCN(c2ccc(N3CCN(C(C)=O)[C@H](C)C3)c(C)c2)[C@@H](C)C1	-12.0	/	/	/	/	/
CCCCn1c(/C=N/Nc2nc3ccccc3[nH]2)nc2ccccc21	-7.2	284.2	25.4*	3.0	0.3	2.3
COc1ccc(NC(=O)COC(=O)c2cc3c(s2)CCC3)cc1	/	481.9	-3.2	43.0*	9.7*	6.7
CCOc1ccc(NS(=O)(=O)c2ccc(C(=O)N(CC)CC(=O)NCc3cccs3)cc2)cc1	/	197.6	-3.2	0.0	0.5	1.3
